From ChEMBL document CHEMBL4837200, “Discovery of Orally Bioavailable Purine-Based Inhibitors of the Low-Molecular-Weight Protein Tyrosine Phosphatase” (J Med Chem, 2021)
The source made the active and inactive calls. The rule behind the calls is not given here.

Experiments:
[1] = molecular target: T1, Low molecular weight phosphotyrosine protein phosphatase (Homo sapiens, UniProt P24666); experiment: Inhibition of recombinant human LMPTP-A using OMFP or pNPP as substrate by fluorescence assay
T1 sequence (P24666 whole entry): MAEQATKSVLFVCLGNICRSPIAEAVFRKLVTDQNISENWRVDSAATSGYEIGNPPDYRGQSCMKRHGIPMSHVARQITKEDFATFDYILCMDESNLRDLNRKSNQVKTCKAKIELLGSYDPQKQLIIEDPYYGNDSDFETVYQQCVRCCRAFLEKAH
Outline: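 Recombinant human LMPTP-A in 50 mM Bis-Tris pH 6.0, 1 mM DTT, 0.01% Triton X-100, 37°C. With OMFP, fluorescence followed continuously (ex 485/em 525 nm). With pNPP, reaction stopped with 2 volumes 1 M NaOH and absorbance read at 405 nm. IC50 from inhibitor concentration vs % enzyme activity plots; n=4 unless otherwise noted.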

[2] = Volume of distribution in C57BL/6 mouse at 2 mg/kg, iv measured upto 24 hrs by LC-MS/MS analysis; type: ADME, organism-based; settings: in vivo
[3] = Cmax in C57BL/6 mouse at 10 mg/kg, po measured upto 24 hrs by LC-MS/MS analysis; type: ADME, organism-based; design: route oral, dose 10 mg/kg, time <=24; settings: in vivo
[4] = AUC in C57BL/6 mouse at 10 mg/kg, po measured upto 24 hrs by LC-MS/MS analysis; type: ADME, organism-based; design: route oral, dose 10 mg/kg, time <=24; settings: in vivo
[5] = Half life in C57BL/6 mouse at 10 mg/kg, po measured upto 24 hrs by LC-MS/MS analysis; type: ADME, organism-based; settings: in vivo
[6] = Oral bioavailability in C57BL/6 mouse at 10 mg/kg measured upto 24 hrs by LC-MS/MS analysis; type: ADME, organism-based; settings: in vivo
[7] = Plasma protein binding in human; type: ADME, cell-free
[8] = Plasma protein binding in mouse; type: ADME, cell-free
[9] = Microsomal stability in human liver microsomes assessed as parent compound remaining measured after 1 hr; type: ADME, Microsome; settings: read-out: Stabilty
[10] = Microsomal stability in mouse liver microsomes assessed as parent compound remaining measured after 1 hr; type: ADME, Microsome; settings: read-out: Stabilty
[11] = molecular target: T2, Low molecular weight phosphotyrosine protein phosphatase (Homo sapiens) (UniProt P24666); experiment: Inhibition of LMPTP in human HepG2 cells assessed as increase in insulin-stimulated AKT Thr308 phosphorylation at 500 nM preincubated overnight followed by insulin stimulation for 5 mins by Western blotting analysis; type: cell-based
T2 sequence (whole entry): T1 sequence (P24666 whole entry)
Outline: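 HepG2 cells grown in EMEM with 10% FBS plus penicillin/streptomycin. Serum-starved (0.1% FBS) overnight with DMSO or 500 nM compound, then stimulated with 10 nM bovine insulin for 5 min at 37°C with compound still present. Lysates probed by Western blot for pAKT Thr308, normalized to total AKT or GAPDH. 8 independent experiments.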

Mus musculus [12] = experiment: Reversal of high fat diet induced diabetes in B6 mouse assessed as improved glucose tolerance at 30 mg/kg/day, po administered for 2 weeks followed by 13 hrs fasting and measured by IPGTT; type: functional, organism-based
Outline: (§1)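 Male C57BL/6 littermates fed 60 kcal% fat chow for 3 months from 1-2 months of age; DIO mice ≥35 g given HFD containing 0.03% w/w compound (about 30 mg/kg/day) or HFD alone for 2 weeks. HFD n=8; treated n=9.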

Mus musculus [13] = experiment: Reversal of high fat diet induced diabetes in B6 mouse assessed as decrease in fasting insulin levels at 30 mg/kg/day, po administered for 2 weeks by ELISA; type: functional, organism-based; outline: as §1
Mus musculus [14] = experiment: Reversal of high fat diet induced diabetes in B6 mouse assessed as increase in insulin-stimulated IR tyrosine phosphorylation in liver at 30 mg/kg/day, po administered for 2 weeks by ELISA; type: functional, organism-based; outline: as §1
Mus musculus [15] = experiment: Reversal of high fat diet induced diabetes in B6 mouse assessed as increase in insulin-stimulated AKT Thr308 phosphorylation in liver at 30 mg/kg/day, po administered for 2 weeks by Western blotting analysis; type: functional, organism-based; outline: as §1
[16] = molecular target: T2, Low molecular weight phosphotyrosine protein phosphatase (Homo sapiens); experiment: Uncompetitive inhibition of recombinant human LMPTP-A using OMFP as substrate by Lineweaver-Burk plot analysis
Outline: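 Recombinant human LMPTP-A at 20 nM acting on increasing OMFP concentrations with increasing inhibitor concentrations. Buffer was 50 mM Bis-Tris pH 6.0, 1 mM DTT, 0.01% Triton X-100 at 37°C. Fluorescence read continuously (ex 485/em 525 nm). Rates fitted to Michaelis-Menten and mixed-model inhibition equations and shown as Lineweaver-Burk plots. 3 independent experiments in triplicate.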

Nc1ncn(Cc2c(Cl)cccc2Cl)c2nc(-c3ccccc3)nc1-2
IC50 [1]: 104 nM

Cc1ccccc1-c1nc2c(N)ncn(Cc3c(Cl)cncc3Cl)c-2n1
IC50 [1]: 6 nM
Vd [2]: 4.04 L/kg
Cmax [3]: 17 ng/mL
AUC [4]: 38 ng·h/mL
t1/2 [5]: 1.55 h
F [6]: 3%

Nc1ncn(Cc2c(Cl)cccc2Cl)c2nc(Br)nc1-2
IC50 [1]: 17600 nM

Nc1ncn(Cc2ccccc2Cl)c2ncnc1-2
IC50 [1]: 1930 nM

Nc1ncn(Cc2c(Cl)cccc2Cl)c2nc(-c3ccc(Cl)cc3)nc1-2
IC50 [1]: 288 nM

Nc1ncn(Cc2ccccc2)c2ncnc1-2 [3-BENZYLADENINE]
IC50 [1]: 13600 nM

Nc1ncn(Cc2c(Cl)cccc2Cl)c2nc(-c3ccc(F)cc3)nc1-2
IC50 [1]: 117 nM

Nc1ncn(Cc2ccc(Cl)cc2Cl)c2ncnc1-2
IC50 [1]: 1020 nM

Cc1nc2c(N)ncn(Cc3c(Cl)cccc3Cl)c-2n1
IC50 [1]: 306 nM

Cc1cccc(-c2nc3c(N)ncn(Cc4c(Cl)cccc4Cl)c-3n2)c1
IC50 [1]: 87 nM

Nc1ncn(Cc2c(Cl)cccc2Cl)c2nc(-c3cccc(F)c3)nc1-2
IC50 [1]: 239 nM

Nc1ncn(Cc2c(Cl)cccc2Cl)c2nc(-c3ccccc3F)nc1-2
IC50 [1]: 147 nM

Nc1ncn(Cc2cccc(Cl)c2)c2ncnc1-2
IC50 [1]: 18500 nM

Nc1ncn(Cc2ccc(Cl)cc2)c2ncnc1-2
IC50 [1]: 19400 nM

Nc1ncn(Cc2c(Cl)cccc2Cl)c2nc(-c3cccc(Cl)c3)nc1-2
IC50 [1]: 380 nM

COc1ccccc1-c1nc2c(N)ncn(Cc3c(Cl)cccc3Cl)c-2n1
IC50 [1]: 106 nM

Nc1ncn(Cc2c(Cl)cncc2Cl)c2ncnc1-2
IC50 [1]: 83 nM
Vd [2]: 0.81 L/kg
Cmax [3]: 8220 ng/mL
AUC [4]: 9501 ng·h/mL
t1/2 [5]: 0.71 h
F [6]: 100%
PPB [7]: 88%
PPB [8]: 89%
remaining at 1 h [9]: > 90%
remaining at 1 h [10]: > 90%
inhibition [11]: Active
Activity (Mus musculus [12]): Active
Activity (Mus musculus [13]): Active
Activity (Mus musculus [14]): Active
Activity (Mus musculus [15]): Active

Nc1ncn(Cc2c(Cl)cccc2Cl)c2nc(Cl)nc1-2
IC50 [1]: 27800 nM

Cc1ccccc1-c1nc2c(N)ncn(Cc3c(Cl)cccc3Cl)c-2n1
IC50 [1]: 20 nM
inhibition [16]: Active
Vd [2]: 2.75 L/kg
Cmax [3]: 134 ng/mL
AUC [4]: 312 ng·h/mL
t1/2 [5]: 1.35 h
F [6]: 19%

Cc1cccc(C)c1Cn1cnc(N)c2ncnc1-2
IC50 [1]: 3430 nM

Cc1ccc(-c2nc3c(N)ncn(Cc4c(Cl)cccc4Cl)c-3n2)cc1
IC50 [1]: 119 nM

Nc1ncn(Cc2c(Cl)cccc2Cl)c2ncnc1-2
IC50 [1]: 239 nM
Vd [2]: 3.01 L/kg
Cmax [3]: 5018 ng/mL
AUC [4]: 18544 ng·h/mL
t1/2 [5]: 4.71 h
F [6]: 66%

N#Cc1ccccc1-c1nc2c(N)ncn(Cc3c(Cl)cccc3Cl)c-2n1
IC50 [1]: 245 nM

Nc1ncn(Cc2c(Cl)cccc2Cl)c2nc(-c3ccccc3Cl)nc1-2
IC50 [1]: 171 nM
